# Screens: PubChem BioAssay, several laboratories
# IMP-1 inhibitor – IMP-1 metallo-beta-lactamase inhibitors, primary screen, biochemical, epi-absorbance readout, Pseudomonas aeruginosa enzyme. metallo-beta-lactamase IMP-1 (Pseudomonas aeruginosa). purified IMP-1, nitrocefin hydrolysis, epi-absorbance fluorescence. inhibition, % at 5.6 µM. 290,000 tested, 0.45% active. AID 1556, 2009;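 active means inhibition above the mean plus 3 SD of all compounds in the same screening run, cut at about 4.5% in these data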;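 further: 0% = IMP-1 with DMSO and 100% = DMSO wells lacking enzyme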
#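 System: purified IMP-1; amount: IMP-1 0.2 nM before substrate addition; compound: single dose, 5.6 µM; times: 25 °C, 15 min preincubation, 25 min reaction; signal: Epi-absorbance via hydrolysed-nitrocefin quenching of white-plate fluorescence, 480/530 nm, EDTA stop; benchmarks: DMSO with and without IMP-1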
# MEKK2wt PB1 HTS – modulators of MEK5 binding to wildtype MEKK2, primary screen, biochemical, multiplex bead flow cytometry, Alexa488-MEK5 | binding response (% of control), % at 10 µM | 290,000 tested, 1.1% active | Mitogen-activated protein kinase kinase kinase 2 (Homo sapiens), Q9Y2U5 | Alexa488-MEK5 binding to MEKK2 WT; actives lie on both sides | AID 1531, 2009; in the data active means binding response below about 67% or above about 130%
# VIM-2 inh – VIM-2 metallo-beta-lactamase inhibitors, primary screen, biochemical, epi-absorbance readout, Pseudomonas aeruginosa enzyme; inhibition, % at 5.6 µM; AID 1527, 2009; purified VIM-2, nitrocefin hydrolysis, epi-absorbance fluorescence; 290,000 tested, 0.89% active;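 active means inhibition above the mean of all tested compounds plus 3 SD, cutoff set per screening run, cut at about 7.5% in these data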;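 further: red hydrolysis product quenches plate fluorescence so inhibitors raise well fluorescence; 0% = enzyme with DMSO and 100% = DMSO without enzyme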
# MEKK2mut PB1 HTS – MEK5 binding signal on mutant MEKK2 PB1, primary screen, biochemical, multiplex bead flow cytometry, Alexa488-MEK5 | Alexa488-MEK5 binding to MEKK2 mutant | percent response, % at 10 µM | 290,000 tested, 0.35% active | AID 1530, 2009; in the data active means percent response above about 24%, passing the limit was not always enough
# MEKK3 PB1 HTS – modulators of MEKK3-MEK5 PB1 binding, primary screen, biochemical, wildtype MEKK3, multiplex bead flow cytometry, Alexa488-MEK5. Mitogen-activated protein kinase kinase kinase 3 (Homo sapiens), Q99759. bead-based flow cytometry, Alexa488-MEK5 binding to MEKK3; actives lie on both sides; 0 = blocked by unlabeled MEK5, 100 = vehicle. binding response (% of control), % at 10 µM. 290,000 tested, 1.4% active. AID 1529, 2009;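 active means binding response more than 3 SD above or below the average of its plate-row segment, actives on both sides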;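 further: Alexa488 bead fluorescence after subtracting the streptavidin-only scavenger bead signal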
# Target sequence (Q99759 whole entry, looked up): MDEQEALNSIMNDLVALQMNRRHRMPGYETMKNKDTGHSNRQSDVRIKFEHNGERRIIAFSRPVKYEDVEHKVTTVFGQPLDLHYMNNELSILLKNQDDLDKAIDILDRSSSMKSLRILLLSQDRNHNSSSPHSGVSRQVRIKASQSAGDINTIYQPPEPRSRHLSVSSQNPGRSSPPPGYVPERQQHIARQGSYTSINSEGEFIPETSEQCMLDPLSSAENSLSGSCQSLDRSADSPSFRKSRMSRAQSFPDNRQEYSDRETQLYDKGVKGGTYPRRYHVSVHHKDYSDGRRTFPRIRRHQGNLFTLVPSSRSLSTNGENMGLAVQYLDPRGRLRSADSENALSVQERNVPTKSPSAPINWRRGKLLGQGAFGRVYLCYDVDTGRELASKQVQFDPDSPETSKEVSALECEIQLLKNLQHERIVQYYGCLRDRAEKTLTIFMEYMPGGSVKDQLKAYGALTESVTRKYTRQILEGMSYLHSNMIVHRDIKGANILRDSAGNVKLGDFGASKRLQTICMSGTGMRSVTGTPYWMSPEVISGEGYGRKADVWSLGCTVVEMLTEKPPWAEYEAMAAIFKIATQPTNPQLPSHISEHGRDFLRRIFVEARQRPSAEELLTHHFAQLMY
# Starred values were filed as active, the others as inactive; nt = not tested or not shown; [ ] = another dose, or the depositor's remark. A selection: hits, their analogues and other compounds. The true share with any hit is near 3.4%.
SMILES,IMP-1 inhibitor,MEKK2wt PB1 HTS,VIM-2 inh,MEKK2mut PB1 HTS,MEKK3 PB1 HTS
Cc1cccc2c1-c1sc(C(=O)NCCCN3CCCC(C)C3)cc1CO2 (stereo not drawn),-1.8,171.0*,2.0,24.0*,105.0
N#CC1=C2SCN(c3ccccc3)CN2C(=O)CC1c1c(Cl)cccc1Cl (stereo not drawn),-3.7,101.0,46.2*,8.0,104.0
Cc1cc([N+](=O)[O-])cc(/C=N/n2c(C)nc3ccccc3c2=O)c1O,1.6,105.0,-4.7,6.0,104.0
Cc1ccc(/C(N)=N/OC(=O)Cc2cccc3ccccc23)cc1,-1.9,98.0,-0.1,-1.0,98.0
O=C(CC1SC(=O)N(c2ccccc2)C1=O)Nc1cccc2ccccc12 (stereo not drawn),4.8*,99.0,-0.3,-10.0,104.0
Cc1ccc(-n2nc3c(=O)n(CCCC(=O)NCCN4CCN(C)CC4)nc(C)c3c2C)cc1,4.9*,89.0,1.7,-8.0,88.0
O=[N+]([O-])c1c(NCCCO)cc(SCc2ccco2)c2nonc12,-1.7,101.0,-0.7,4.0,106.0
O=c1cc(CO)oc(CN2CCCC2)c1O,8.3*,nt,-0.9,nt,nt
CCCNc1c(NS(=O)(=O)c2ccc(C)cc2C)c(=O)oc2ccccc12,-2.6,96.0,-2.8,0.0,101.0
CCOc1ccc(NC(=O)CCS(=O)(=O)c2ccc(Br)cc2)cc1,15.9*,97.0,-2.5,-7.0,91.0
Cc1cc(C)cc(NC(=O)C2C3C=CC(O3)C2C(=O)O)c1 (stereo not drawn),-3.2,104.0,-0.8,8.0,106.0
O=C(O)CCCNC(=O)c1cccc(C(=O)NCCCC(=O)O)n1,-2.7,87.0,-3.1,-3.0,87.0
O=C(CN1C(=O)/C(=C/c2ccccc2F)SC1=S)NC1C=CS(=O)(=O)C1 (stereo not drawn),7.0*,103.0,0.5,3.0,100.0
COc1cccc(C(C[N+](=O)[O-])c2c(C)[nH]n(-c3ccccc3)c2=O)c1 (stereo not drawn),1.7,97.0,12.1*,-4.0,98.0
COc1ccc(OCCN(C)CC(=O)Nc2c(C)cccc2C)cc1,-3.4,99.0,-4.1,2.0,101.0
CCOC(=O)c1c(NC(C)=O)sc2c(OCC(O)CN(CC)CC)c(Br)ccc12 (stereo not drawn),-2.5,121.0,9.3*,20.0,101.0
Cn1c(N)nc2nc(CCc3ccccc3)c(=O)[nH]c2c1=O,5.2*,92.0,-0.7,-6.0,94.0
CCc1ccc2[nH]c(=O)c(C(c3nnnn3CCOC)N3CCN(c4ccccc4F)CC3)cc2c1 (stereo not drawn),0.5,95.0,-2.2,-5.0,100.0
Cc1ccccc1S(=O)(=O)Cc1ccc(C(=O)NC2CCCCC2C)o1 (stereo not drawn),-3.0,97.0,-2.1,0.0,102.0
COc1ccc(/C=N/NC(=O)Cn2cnc3c2c(=O)n(C)c(=O)n3C)cc1,-3.2,103.0,-3.5,4.0,103.0
O=C(Cc1cccc2ccccc12)Nc1ccc2c(c1)C(=O)NC2=O,-2.8,101.0,-2.2,5.0,103.0
Cc1cc2c(c(=O)o1)C(CCC1CCCCC1)C(C#N)=C(N)O2 (stereo not drawn),11.2*,103.0,-2.0,2.0,106.0
COc1ccc(NC2CCCN(C(=O)CCCn3cncn3)C2)cc1 (stereo not drawn),-1.9,107.0,0.1,6.0,102.0
CC[C@@H](C)[C@H](CN[C@H](CNC)[C@@H](C)O)NCCc1ccc(OC)cc1,-0.3,106.0,11.0*,-6.0,101.0
O=C1/C(=N\S(=O)(=O)c2cccs2)C([n+]2ccccc2)=C([O-])c2ccccc21,-1.1,98.0,-0.5,-4.0,96.0
SMILES,IMP-1 inhibitor,MEKK2wt PB1 HTS,VIM-2 inh,MEKK2mut PB1 HTS,MEKK3 PB1 HTS
COc1ccc(/C=C/C(=O)c2ccccn2)cc1,0.8,95.0,9.6*,-5.0,102.0
Cc1cc(N2CCN(c3ccccc3)CC2)n2c(n1)nc1ccccc12,-3.6,95.0,10.9*,8.0,99.0
O=C(Nc1ccccc1N1CCN(C(=O)c2ccccc2)CC1)c1ccc(Br)o1,5.9*,99.0,-2.9,4.0,101.0
CN1CCN(c2ccccc2NC(=O)c2ccc(-c3ccccc3[N+](=O)[O-])o2)CC1,-1.5,135.0*,0.3,20.0,106.0
COC(=O)CCC(=O)Nc1ccc(S(=O)(=O)Nc2nc(C)cc(C)n2)cc1,4.8*,109.0,-0.3,2.0,106.0
CCOc1ccc2[nH]c(C)c(CN3CCN(CC)CC3)c(=O)c2c1,5.2*,92.0,-1.8,-13.0,92.0
CC1CCN(S(=O)(=O)c2ccc(Cl)cc2)CC1,0.2,99.0,-1.8,-4.0,101.0
Cn1c(=O)cc(SCC(=O)N2CCN(c3ccccc3)CC2)c2ccccc21,-2.5,99.0,-0.7,0.0,102.0
C=CCN=C(NC#N)SCC(=O)NC(C)(C)C,5.4*,107.0,-2.5,15.0,108.0
CN(C(=O)c1cccc(C(F)(F)F)c1)C1CCCc2ccccc21 (stereo not drawn),-0.4,0.0*[inhibitor],0.3,-38.0,1.0*[inhibitor]
COc1cc(C(=O)N/N=C(\C)c2ccccn2)cc(OC)c1OC,-4.0,95.0,-5.4,-3.0,96.0
CN(C)CCCN1C(=O)c2cccc3cccc(c23)C1=O,-4.1,108.0,7.8*,16.0,103.0
Cc1ccc2nc3c(cc(C(N)=S)c(=N)n3CCCOC(C)C)c(=O)n2c1,3.5,95.0,7.9*,0.0,96.0
O=C(Nc1scc(-c2ccccc2)c1C(=O)O)c1ccco1,4.8*,109.0,-1.7,5.0,113.0
CCCOc1cc(N(CC)CC)ccc1/C=C(/C#N)c1nc2ccc(C)cc2[nH]1,0.6,57.0*,1.6,87.0*,111.0
COc1ccc(OC)c2sc(N(CCN(C)C)C(=O)/C=C/c3cccs3)nc12,11.2*,109.0,5.4,2.0,101.0
O=C(Cn1nc(-c2ccccc2Cl)ccc1=O)Nc1ccccc1-c1ccccc1,-2.6,89.0,-1.2,-5.0,93.0
COc1ccc(C2(c3ccc(OC)cc3)NC(=O)N(CC(=O)NC(C)C)C2=O)cc1,-3.8,100.0,-4.2,0.0,103.0
Cc1cc(NCCN2CCOCC2)c2ccc3ccccc3c2n1,-3.3,101.0,8.8*,-5.0,104.0
Cc1cc2c(cc1S(=O)(=O)NCC(C)c1ccccc1)n(C)c(=O)c(=O)n2C (stereo not drawn),-4.0,97.0,-1.1,0.0,95.0
O=Cc1cccn1-c1cccnc1,-2.1,96.0,-1.8,-2.0,102.0
CCOc1ccc(-c2ccc(SC)nn2)cc1,-2.2,103.0,-0.7,-4.0,108.0
CC1(C)CC2CC(C)(CN2C(=O)COC(=O)CNC(=O)c2ccc(Cl)c(Cl)c2)C1 (stereo not drawn),-1.0,111.0,-2.5,10.0,101.0
